Measurements as given in ChEMBL document CHEMBL4406821, “Novel dual inhibitors targeting CDK4 and VEGFR2 synergistically suppressed cancer progression and angiogenesis” (Eur J Med Chem, 2019).
The source made the active and inactive calls. No cut-off for these calls is given here.

Columns and labels:
[1] = biological target: Protein kinase C alpha type (Homo sapiens) (UniProt P17252); assay: Inhibition of recombinant human full length PKCalpha at 1 uM using histone H1 as substrate incubated for 40 mins in presence of [gamma-33P]-ATP by scintillation counting method relative to control
[2] = biological target: 5'-AMP-activated protein kinase catalytic subunit alpha-2 (Homo sapiens) (UniProt P54646); assay: Inhibition of recombinant full length human AMPKalpha2 at 1 uM using AMARAASAAALAR as substrate incubated for 40 mins in presence of [gamma-33P]-ATP by scintillation counting method relative to control
5'-AMP-activated protein kinase catalytic subunit alpha-2 (Homo sapiens), sequence (P54646 whole entry, looked up): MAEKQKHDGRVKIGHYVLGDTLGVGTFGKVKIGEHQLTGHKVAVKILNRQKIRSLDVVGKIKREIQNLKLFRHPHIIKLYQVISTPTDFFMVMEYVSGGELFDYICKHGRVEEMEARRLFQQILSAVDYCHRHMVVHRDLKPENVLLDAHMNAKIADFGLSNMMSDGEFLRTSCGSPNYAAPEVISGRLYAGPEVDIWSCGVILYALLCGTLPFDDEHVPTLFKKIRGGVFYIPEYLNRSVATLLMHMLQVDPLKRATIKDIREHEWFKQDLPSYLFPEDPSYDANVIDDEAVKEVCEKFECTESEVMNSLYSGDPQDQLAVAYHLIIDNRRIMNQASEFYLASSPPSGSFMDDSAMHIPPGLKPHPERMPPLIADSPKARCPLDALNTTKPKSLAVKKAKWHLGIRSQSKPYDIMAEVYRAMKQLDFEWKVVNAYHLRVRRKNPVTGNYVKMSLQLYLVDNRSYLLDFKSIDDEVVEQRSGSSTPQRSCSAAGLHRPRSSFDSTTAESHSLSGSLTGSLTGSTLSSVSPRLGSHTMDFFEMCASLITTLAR
In short: (§1)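 Kinase panel profiling at 1 μM performed by Eurofins KinaseProfiler; percent inhibition reported as mean of two independent experiments.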

[3] = n-octanol/phosphate buffered saline partition coefficient, log D of the compound measured at pH 7.4 by shake flask method based HPLC analysis; format: physicochemical
[4] = biological target: Myosin-IIIb (Homo sapiens) (UniProt Q8WXR4); assay: Inhibition of recombinant human MYO3B (1 to 326 residues) at 1 uM using RLGRDKYKTLRQIRQ as substrate incubated for 40 mins in presence of [gamma-33P]-ATP by scintillation counting method relative to control
HeLa = assay: Induction of apoptosis in human HeLa cells assessed as decrease in Bcl2 expression at 40 to 80 nM incubated for 48 hrs by Western blot analysis; format: functional, cell-based
In short: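 Cells were treated for 48 h, washed three times with PBS, and lysed in RIPA buffer. Immunoblots used anti-Rb, anti-phospho-Rb, anti-Ki67 and anti-Bcl-2 (each 1:1000), with β-actin as loading control.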

[5] = Toxicity in NOD/SCID BALB/c mouse xenografted with human SiHa cells assessed as effect on blood parameter by measuring WBC content at 40 mg/kg, po administered once two days for 4 times by hematology analyzer; format: organism-based; conditions: in vivo
[6] = biological target: Serine/threonine-protein kinase TAO1 (Homo sapiens) (UniProt Q7L7X3); assay: Inhibition of recombinant human TAO1 (1 to 327 residues) at 1 uM using myelin basic protein as substrate incubated for 40 mins in presence of [gamma-33P]-ATP by scintillation counting method relative to control
Serine/threonine-protein kinase TAO1 (Homo sapiens), sequence (Q7L7X3 whole entry, the tested form may be a part): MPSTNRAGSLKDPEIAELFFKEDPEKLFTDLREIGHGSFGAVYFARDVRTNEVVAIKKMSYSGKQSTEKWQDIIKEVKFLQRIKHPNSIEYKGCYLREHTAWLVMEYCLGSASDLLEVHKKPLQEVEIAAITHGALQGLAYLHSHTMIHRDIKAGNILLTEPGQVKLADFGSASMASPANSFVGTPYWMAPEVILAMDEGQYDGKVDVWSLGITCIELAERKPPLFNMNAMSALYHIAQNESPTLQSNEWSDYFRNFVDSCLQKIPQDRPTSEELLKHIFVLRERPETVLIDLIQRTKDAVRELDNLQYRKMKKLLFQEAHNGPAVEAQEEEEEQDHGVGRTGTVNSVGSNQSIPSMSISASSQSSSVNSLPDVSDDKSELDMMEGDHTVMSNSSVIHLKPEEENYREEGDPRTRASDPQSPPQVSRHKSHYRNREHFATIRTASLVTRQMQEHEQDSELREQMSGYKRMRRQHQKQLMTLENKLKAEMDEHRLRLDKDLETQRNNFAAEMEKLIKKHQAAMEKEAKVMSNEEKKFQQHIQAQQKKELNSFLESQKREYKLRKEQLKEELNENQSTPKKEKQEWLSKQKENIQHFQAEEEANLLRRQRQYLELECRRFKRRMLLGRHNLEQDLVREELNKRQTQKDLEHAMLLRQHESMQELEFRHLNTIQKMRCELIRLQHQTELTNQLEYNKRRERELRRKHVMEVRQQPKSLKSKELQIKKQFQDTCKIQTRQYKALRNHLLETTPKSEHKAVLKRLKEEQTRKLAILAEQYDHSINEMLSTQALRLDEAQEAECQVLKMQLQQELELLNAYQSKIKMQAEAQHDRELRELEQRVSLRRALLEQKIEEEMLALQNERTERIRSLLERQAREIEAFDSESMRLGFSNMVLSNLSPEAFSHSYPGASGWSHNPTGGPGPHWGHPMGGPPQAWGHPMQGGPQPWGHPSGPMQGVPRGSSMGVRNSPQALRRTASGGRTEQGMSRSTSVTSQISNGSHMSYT

[7] = AUC (0 to infinity) in Sprague-Dawley rat at 10 mg/kg, iv by HPLC-MS analysis; format: ADME, organism-based; design: dose 10 mg/kg, route intravenous, time infinity; conditions: in vivo
In short: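 Rats fitted with jugular vein catheters for serial blood sampling. Compound dissolved in saline with 5% (v/v) DMSO and given as a single 10 mg/kg dose iv or po after an overnight fast, n = 5 per group. Plasma isolated at once and measured by HPLC with tandem MS detection. Parameters derived by noncompartmental fitting.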

SiHa [8] = assay: Induction of cell cycle arrest in human SiHa cells assessed as decrease in cell accumulation in S phase at 40 to 80 nM incubated for 36 hrs by propidium iodide staining based flow cytometry; format: functional
In short: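 Cells were treated with graded concentrations for 36 h, then fixed overnight in 70% ice-cold ethanol at 4°C and resuspended in PBS. Staining used 50 µg/ml PI plus 5 µg/ml RNase at 37°C for 30 min. DNA content was analysed by FACS to give G0/G1, S and G2/M fractions.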

T47D [9] = assay: Antiproliferative activity against human T47D cells assessed as reduction in cell viability at 20 to 40 nM incubated for 48 hrs by EdU staining based laser scanning confocal microscopy; format: functional
In short: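 Cells, 5×10^4, were seeded in 24-well plates and treated for 48 h. They were then labeled using an EdU Apollo 488 imaging kit with Hoechst 33342 nuclear stain and imaged by laser scanning confocal microscopy. Percent EdU-positive cells = EdU-positive/Hoechst-stained × 100%.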

[10] = biological target: Casein kinase II subunit alpha' (Homo sapiens) (UniProt P19784); assay: Inhibition of recombinant human full length CK2alpha2 at 1 uM using RRRDDDSDDD as substrate incubated for 40 mins in presence of [gamma-33P]-ATP by scintillation counting method relative to control
Casein kinase II subunit alpha' (Homo sapiens), sequence (P19784 whole entry, looked up): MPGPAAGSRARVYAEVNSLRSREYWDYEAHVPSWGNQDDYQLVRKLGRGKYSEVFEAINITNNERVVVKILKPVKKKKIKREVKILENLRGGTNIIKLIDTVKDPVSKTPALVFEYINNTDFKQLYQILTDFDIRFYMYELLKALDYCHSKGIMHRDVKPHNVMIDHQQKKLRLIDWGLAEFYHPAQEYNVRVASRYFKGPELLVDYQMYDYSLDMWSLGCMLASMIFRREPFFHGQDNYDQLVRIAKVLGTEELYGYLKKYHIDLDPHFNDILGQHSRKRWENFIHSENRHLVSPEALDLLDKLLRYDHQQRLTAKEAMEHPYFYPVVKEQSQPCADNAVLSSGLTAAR

[11] = biological target: Serine/threonine-protein kinase Chk1 (Homo sapiens) (UniProt O14757); assay: Inhibition of recombinant full length human CHK1 at 1 uM using KKKVSRSGLYRSP as substrate incubated for 40 mins in presence of [gamma-33P]-ATP by scintillation counting method relative to control; in short: as §1
Serine/threonine-protein kinase Chk1 (Homo sapiens), sequence (O14757 whole entry): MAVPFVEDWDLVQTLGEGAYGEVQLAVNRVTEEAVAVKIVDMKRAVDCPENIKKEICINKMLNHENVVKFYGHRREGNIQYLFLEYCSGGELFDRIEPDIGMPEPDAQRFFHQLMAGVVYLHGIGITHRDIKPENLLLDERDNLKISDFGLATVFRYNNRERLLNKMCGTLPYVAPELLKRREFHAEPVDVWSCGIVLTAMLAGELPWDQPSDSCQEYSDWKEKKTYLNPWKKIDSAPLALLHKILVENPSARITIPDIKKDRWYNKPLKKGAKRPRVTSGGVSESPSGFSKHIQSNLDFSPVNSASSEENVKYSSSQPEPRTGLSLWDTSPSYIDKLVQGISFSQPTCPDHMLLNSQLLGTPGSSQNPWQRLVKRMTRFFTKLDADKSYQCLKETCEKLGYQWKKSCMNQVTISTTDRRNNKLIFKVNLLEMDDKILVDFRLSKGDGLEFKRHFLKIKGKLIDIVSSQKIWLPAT

[12] = biological target: Tyrosine-protein kinase Tec (Homo sapiens) (UniProt P42680); assay: Inhibition of activated recombinant human TEC (174 to end residues) at 1 uM using EFPIYDFLPAKKK as substrate incubated for 40 mins in presence of [gamma-33P]-ATP by scintillation counting method relative to control
Tyrosine-protein kinase Tec (Homo sapiens), sequence (P42680 whole entry): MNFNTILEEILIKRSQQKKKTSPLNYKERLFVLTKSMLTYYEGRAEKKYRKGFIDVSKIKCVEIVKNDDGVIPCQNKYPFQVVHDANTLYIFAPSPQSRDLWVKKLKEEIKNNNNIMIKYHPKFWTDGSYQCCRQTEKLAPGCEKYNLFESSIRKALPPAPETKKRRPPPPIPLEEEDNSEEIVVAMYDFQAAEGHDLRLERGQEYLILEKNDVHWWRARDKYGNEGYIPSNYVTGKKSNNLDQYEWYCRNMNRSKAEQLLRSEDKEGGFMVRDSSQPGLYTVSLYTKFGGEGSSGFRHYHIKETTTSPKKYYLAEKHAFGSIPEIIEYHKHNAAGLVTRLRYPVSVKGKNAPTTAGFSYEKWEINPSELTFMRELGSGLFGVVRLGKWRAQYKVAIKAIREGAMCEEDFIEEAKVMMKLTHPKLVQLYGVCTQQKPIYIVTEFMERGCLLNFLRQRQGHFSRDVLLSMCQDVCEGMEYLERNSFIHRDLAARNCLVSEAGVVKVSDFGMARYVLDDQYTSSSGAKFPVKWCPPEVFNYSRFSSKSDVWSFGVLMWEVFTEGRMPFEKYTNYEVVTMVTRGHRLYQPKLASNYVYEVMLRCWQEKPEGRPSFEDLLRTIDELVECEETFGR

[13] = biological target: Serine/threonine-protein kinase D1 (Homo sapiens) (UniProt Q15139); assay: Inhibition of recombinant human full length PKCmu at 1 uM using KKLNRTLSVA as substrate incubated for 40 mins in presence of [gamma-33P]-ATP by scintillation counting method relative to control
[14] = biological target: RAC-alpha serine/threonine-protein kinase (Homo sapiens) (UniProt P31749); assay: Inhibition of recombinant human PKBalpha at 1 uM using as CKRREILSRRPSYRK substrate incubated for 60 mins in presence of [gamma-33P]-ATP by scintillation counting method relative to control
RAC-alpha serine/threonine-protein kinase (Homo sapiens), sequence (P31749 whole entry): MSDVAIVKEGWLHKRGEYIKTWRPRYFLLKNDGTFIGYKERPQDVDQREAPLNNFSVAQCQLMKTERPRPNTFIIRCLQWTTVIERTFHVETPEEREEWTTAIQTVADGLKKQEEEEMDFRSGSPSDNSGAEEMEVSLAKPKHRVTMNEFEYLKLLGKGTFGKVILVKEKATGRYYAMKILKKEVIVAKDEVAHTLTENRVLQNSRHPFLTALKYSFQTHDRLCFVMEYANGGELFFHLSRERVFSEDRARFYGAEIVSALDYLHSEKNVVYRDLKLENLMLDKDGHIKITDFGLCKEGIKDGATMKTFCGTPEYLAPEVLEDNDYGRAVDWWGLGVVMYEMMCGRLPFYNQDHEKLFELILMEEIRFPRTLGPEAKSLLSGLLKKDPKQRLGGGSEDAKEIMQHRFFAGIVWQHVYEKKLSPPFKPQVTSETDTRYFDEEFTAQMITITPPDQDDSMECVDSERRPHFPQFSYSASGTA

[15] = biological target: Serine/threonine-protein kinase NLK (Homo sapiens) (UniProt Q9UBE8); assay: Inhibition of recombinant human NLK (121 to end residues) at 1 uM using myelin basic protein as substrate incubated for 40 mins in presence of [gamma-33P]-ATP by scintillation counting method relative to control
Serine/threonine-protein kinase NLK (Homo sapiens), sequence (Q9UBE8 whole entry): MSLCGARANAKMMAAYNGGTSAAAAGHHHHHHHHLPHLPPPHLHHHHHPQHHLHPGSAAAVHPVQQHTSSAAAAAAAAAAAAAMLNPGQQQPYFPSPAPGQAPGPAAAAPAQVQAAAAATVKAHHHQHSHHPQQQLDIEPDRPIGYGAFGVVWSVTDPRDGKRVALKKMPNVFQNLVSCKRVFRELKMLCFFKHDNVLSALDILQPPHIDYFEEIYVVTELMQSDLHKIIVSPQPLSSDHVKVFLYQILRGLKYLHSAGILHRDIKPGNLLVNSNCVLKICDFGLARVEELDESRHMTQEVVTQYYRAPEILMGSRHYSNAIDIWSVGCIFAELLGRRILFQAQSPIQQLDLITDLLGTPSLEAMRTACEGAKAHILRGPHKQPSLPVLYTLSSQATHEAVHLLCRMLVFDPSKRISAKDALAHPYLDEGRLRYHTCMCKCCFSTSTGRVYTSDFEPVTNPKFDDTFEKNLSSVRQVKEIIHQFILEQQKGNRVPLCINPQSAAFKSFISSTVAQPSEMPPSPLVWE

SiHa [16] = assay: Induction of apoptosis in human SiHa cells assessed as increase in early apoptotic cells at 20 to 40 nM incubated for 48 hrs by annexin V FITC and propidium iodide staining based flow cytometry; format: functional, cell-based
In short: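 Annexin V-FITC/PI double staining with flow-cytometric readout. MDA-MB-231, T-47D, SiHa and HeLa cells were treated with graded concentrations for 48 h. MDA-MB-231 and T-47D were grown in DMEM and SiHa in 1640 medium, each with 10% FBS and 1% penicillin/streptomycin at 37°C under 5% CO2. Early- and late-stage apoptotic fractions were scored.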

[17] = biological target: Serine/threonine-protein kinase D2 (Homo sapiens) (UniProt Q9BZL6); assay: Inhibition of recombinant human full length PKD2 at 1 uM using KKLNRTLSVA as substrate incubated for 40 mins in presence of [gamma-33P]-ATP by scintillation counting method relative to control
[18] = biological target: Vascular endothelial growth factor receptor 2 (Homo sapiens, UniProt P35968); conditions: HUVEC, 40 nM
T47D [19] = assay: Induction of apoptosis in human T47D cells assessed as decrease in Bcl2 expression at 40 nM incubated for 48 hrs by Western blot analysis; format: functional, cell-based
In short: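 Cancer cells were exposed to graded concentrations for 48 h, washed three times in PBS and lysed in RIPA buffer. Immunoblots were probed with anti-Rb, anti-phospho-Rb, anti-Ki67 and anti-Bcl-2, each at 1:1000. β-actin served as loading control.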

inhibition [18]	Compound	inhibition [1] [%]	inhibition [2] [%]	logD [3]	inhibition [4] [%]	Activity (HeLa)	Activity [5]	inhibition [6] [%]	AUC(0-inf) [7] [ng·h/mL]	Activity (SiHa [8])	inhibition (T47D [9])	inhibition [10] [%]	inhibition [11] [%]	inhibition [12] [%]	inhibition [13] [%]	inhibition [14] [%]	inhibition [15] [%]	Activity (SiHa [16])	inhibition [17] [%]	Activity (T47D [19])
–	Cc1ccc(NC(=O)C2(C(=O)Nc3ccc(Nc4ncc(F)c(-c5cc(F)c6nc(C)n(C(C)C)c6c5)n4)cc3)CC2)cc1	70	77	2.51	10	Active	Non-Toxic	2	11000	Active	Active	72	28	1	14	36	44	Active	17	–
Active	COc1cc2nccc(Oc3ccc(NC(=O)C4(C(=O)Nc5ccc(F)cc5)CC4)cc3)c2cc1OC [CABOZANTINIB]	–	–	–	–	–	–	–	–	–	–	–	–	–	–	–	–	–	–	Active
